Experimental data as given in ChEMBL document CHEMBL3400013, “Synthesis and biological activity evaluation of hydrazone derivatives based on a Tröger's base skeleton” (Bioorg Med Chem, 2015).
Active and inactive are the calls of the source. No cut-off for these calls is given here.

How the values were obtained:
[1] = system: Candida parapsilosis; assay: Antifungal activity against Candida parapsilosis up to 200 uM after 24 to 48 hrs by broth microdilution method; format: functional, organism-based
[2] = Cytostatic activity against human HCT116 cells after 72 hrs by MTT assay; format: functional, cell-based; settings: HCT-116, 72 h
Procedure, shortened: (§1)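 Cells were seeded at 25,000–30,000 per well and pre-incubated for 24 h at 37°C in 5% CO2. Four-fold compound dilutions were added in duplicate and incubated for 72 h. MTT was added for 1–4 h, and formazan was dissolved in 10% aq SDS (pH 5.5) overnight at 37°C. OD was read at 540 nm. IC50 came from dose-response curves, mean ± SD of eight independent experiments.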

[3] = system: CCRF-CEM; assay: Induction of apoptosis in human CCRF-CEM cells assessed as apoptotic cells at IC50 after 24 hrs by propidium iodide staining-based flow cytometry; format: functional
Procedure, shortened: (§2)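 Cells were then fixed in 70% ethanol, washed in hypotonic citrate buffer, treated with RNase (50 µg/mL) and stained with propidium iodide. Flow cytometry used a 488 nm laser. Apoptosis was scored as the percentage of particles with propidium content below G0/G1.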

[4] = system: CCRF-CEM; assay: Induction of apoptosis in human CCRF-CEM cells assessed as inhibition of DNA synthesis at 5 times IC50 after 24 hrs by propidium iodide/BrdU staining by flow cytometry; format: functional; parameters: scale not given: the % may be the effect or the level left
[5] = system: CCRF-CEM; assay: Cell cycle arrest in human CCRF-CEM cells assessed as accumulation at S phase at IC50 after 24 hrs by propidium iodide staining-based flow cytometry; format: functional; procedure, shortened: as §2
[6] = system: A549; assay: Selectivity index, ratio of IC50 for human MRC5 cells to IC50 for human A549 cells; format: functional
[7] = system: Staphylococcus aureus; assay: Antimicrobial activity against methicillin-resistant Staphylococcus aureus MRSA 4591 up to 200 uM after 24 to 48 hrs by broth microdilution method; format: functional, organism-based
[8] = system: HCT-116; assay: Selectivity index, ratio of IC50 for human MRC5 cells to IC50 for human HCT116 cells; format: functional
[9] = system: Nucleic Acid; assay: Binding affinity to DNA (unknown origin) assessed as DNA intercalation by UV-visible spectrophotometry in presence of Zn2+; format: nucleic-acid assay
[10] = system: BJ; assay: Selectivity index, ratio of IC50 for human BJ cells to IC50 for human K562-TAX cells; format: functional
[11] = system: Pseudomonas aeruginosa; assay: Antimicrobial activity against multidrug-resistant Pseudomonas aeruginosa A/16575 up to 200 uM after 24 to 48 hrs by broth microdilution method; format: functional, organism-based
[12] = system: CCRF-CEM; assay: Cell cycle arrest in human CCRF-CEM cells assessed as accumulation at G2/M phase at IC50 after 24 hrs by propidium iodide staining-based flow cytometry; format: functional; procedure, shortened: as §2
[13] = system: BJ; assay: Selectivity index, ratio of IC50 for human BJ cells to IC50 for human CCRF-CEM cells; format: functional; settings: pooled result: one value given for 2 cell lines, strains, targets or settings
[14] = Metal chelating activity of the compound assessed as formation of Co2+ complex by UV-vis spectrometry; format: physicochemical
[15] = system: K562; assay: Cytostatic activity against human K562 cells after 72 hrs by MTT assay; format: functional, cell-based; settings: K562, 72 h; procedure, shortened: as §1
[16] = system: Candida tropicalis; assay: Antifungal activity against Candida tropicalis up to 200 uM after 24 to 48 hrs by broth microdilution method; format: functional, organism-based
[17] = system: CCRF-CEM; assay: Induction of apoptosis in human CCRF-CEM cells assessed as inhibition of RNA synthesis at 5 times IC50 after 24 hrs by propidium iodide/BrU staining by flow cytometry; format: functional; parameters: scale not given: the % may be the effect or the level left
[18] = system: HCT-116; assay: Selectivity index, ratio of IC50 for human MRC5 cells to IC50 for human p53-/- HCT116 cells; format: functional
[19] = Metal chelating activity of the compound assessed as formation of Mg2+ complex by UV-vis spectrometry; format: physicochemical
[20] = Metal chelating activity of the compound assessed as formation of Cu2+ complex by UV-vis spectrometry; format: physicochemical
[21] = system: BJ; assay: Selectivity index, ratio of IC50 for human BJ cells to IC50 for human p53-/- HCT116 cells; format: functional
[22] = system: CCRF-CEM; assay: Cell cycle arrest in human CCRF-CEM cells assessed as accumulation at S phase at 5 times IC50 after 24 hrs by propidium iodide staining-based flow cytometry; format: functional; procedure, shortened: as §2
[23] = system: Staphylococcus aureus; assay: Antimicrobial activity against Staphylococcus aureus CCM 3953 up to 200 uM after 24 to 48 hrs by broth microdilution method; format: functional, organism-based
[24] = system: Nucleic Acid; assay: Binding affinity to DNA (unknown origin) assessed as DNA intercalation by UV-visible spectrophotometry in presence of Ni2+; format: nucleic-acid assay
[25] = system: CCRF-CEM; assay: Induction of apoptosis in human CCRF-CEM cells assessed as inhibition of DNA synthesis at IC50 after 24 hrs by propidium iodide/BrdU staining by flow cytometry; format: functional; parameters: scale not given: the % may be the effect or the level left
[26] = system: CCRF-CEM; assay: Induction of apoptosis in human CCRF-CEM cells assessed as apoptotic cells at 5 times IC50 after 24 hrs by propidium iodide staining-based flow cytometry; format: functional; procedure, shortened: as §2
[27] = system: Escherichia coli; assay: Antimicrobial activity against Escherichia coli CCM 3954 up to 200 uM after 24 to 48 hrs by broth microdilution method; format: functional, organism-based
[28] = system: Nucleic Acid; assay: Binding affinity to DNA (unknown origin) assessed as DNA intercalation by UV-visible spectrophotometry; format: nucleic-acid assay
[29] = system: CCRF-CEM; assay: Cell cycle arrest in human CCRF-CEM cells assessed as accumulation at G0/G1 phase at 5 times IC50 after 24 hrs by propidium iodide staining-based flow cytometry; format: functional; procedure, shortened: as §2
[30] = system: Candida albicans; assay: Antifungal activity against Candida albicans up to 200 uM after 24 to 48 hrs by broth microdilution method; format: functional, organism-based
[31] = system: Nucleic Acid; assay: Binding affinity to DNA (unknown origin) assessed as DNA intercalation by UV-visible spectrophotometry in presence of Co2+; format: nucleic-acid assay
[32] = system: K562; assay: Selectivity index, ratio of IC50 for human MRC5 cells to IC50 for human K562 cells; format: functional
[33] = system: CEM-DNR; assay: Selectivity index, ratio of IC50 for human MRC5 cells to IC50 for human CEM-DNR cells; format: functional
[34] = system: Pichia kudriavzevii; assay: Antifungal activity against Candida crusei up to 200 uM after 24 to 48 hrs by broth microdilution method; format: functional, organism-based
[35] = system: Nucleic Acid; assay: Binding affinity to DNA (unknown origin) assessed as DNA intercalation by UV-visible spectrophotometry in presence of Cu2+; format: nucleic-acid assay
[36] = system: Staphylococcus haemolyticus; assay: Antimicrobial activity against methicillin-resistant Staphylococcus haemolyticus A1/16568 up to 200 uM after 24 to 48 hrs by broth microdilution method; format: functional, organism-based
[37] = system: CCRF-CEM; assay: Cell cycle arrest in human CCRF-CEM cells assessed as accumulation at G2/M phase at 5 times IC50 after 24 hrs by propidium iodide staining-based flow cytometry; format: functional; procedure, shortened: as §2
[38] = system: BJ; assay: Selectivity index, ratio of IC50 for human BJ cells to IC50 for human CEM-DNR cells; format: functional
[39] = Metal chelating activity of the compound assessed as formation of Zn2+ complex by UV-vis spectrometry; format: physicochemical
[40] = system: A549; assay: Cytostatic activity against human A549 cells after 72 hrs by MTT assay; format: functional, cell-based; settings: A549, 72 h; procedure, shortened: as §1
[41] = Metal chelating activity of the compound assessed as formation of Mn2+ complex by UV-vis spectrometry; format: physicochemical
[42] = system: CCRF-CEM; assay: Cell cycle arrest in human CCRF-CEM cells assessed as accumulation at G0/G1 phase at IC50 after 24 hrs by propidium iodide staining-based flow cytometry; format: functional; procedure, shortened: as §2

Q: What does the source list for `COc1ccc(O)c(/C=N/NC(=O)c2ccc3c4c(ccc3c2)N2Cc3c(ccc5cc(C(=O)N/N=C/c6cc(OC)ccc6O)ccc35)N(C4)C2)c1`?
A: Activity [1]: inactive; IC50 [2]: 0.05 µM; Activity [3]: 12.97%; Activity [4]: 31.78%; Activity [5]: 54.03%; Ratio IC50 [6]: 123.2; Activity [7]: inactive; Ratio IC50 [8]: 622.3; Activity [9]: Active; Ratio IC50 [10]: 137.7; Activity [11]: inactive; Activity [12]: 15.97%; Ratio IC50 [13]: 162.3; Activity [14]: Active; IC50 [15]: 0.08 µM; Activity [16]: inactive; Activity [17]: 56.37%; Ratio IC50 [18]: 495; Activity [19]: Not Active; Activity [20]: Active; Ratio IC50 [21]: 495; Activity [22]: 48.55%; Activity [23]: inactive; Activity [24]: Active; Activity [25]: 50.98%; Activity [26]: 21.74%; Activity [27]: inactive; Activity [28]: inactive; Activity [29]: 39.05%; Activity [30]: inactive; Activity [31]: Active; Ratio IC50 [32]: 357.2; Ratio IC50 [33]: 13.3; Activity [34]: inactive; Activity [35]: Active; Activity [36]: inactive; Activity [37]: 12.4%; Ratio IC50 [38]: 13.3; Activity [39]: Active; IC50 [40]: 0.23 µM; Activity [41]: Not Active; Activity [42]: 30%

Q: What does the source list for `Cc1ccc(O)c(/C=N/NC(=O)c2ccc3c4c(ccc3c2)N2Cc3c(ccc5cc(C(=O)N/N=C/c6cc(C)ccc6O)ccc35)N(C4)C2)c1`?
A: Activity [1]: inactive; IC50 [2]: 0.62 µM; Activity [3]: 14.09%; Activity [4]: 5.17%; Activity [5]: 44.83%; Ratio IC50 [6]: 0.9; Activity [7]: inactive; Ratio IC50 [8]: 0.8; Activity [9]: Active; Ratio IC50 [10]: 0.4; Activity [11]: inactive; Activity [12]: 14.65%; Ratio IC50 [13]: 0.8; Activity [14]: Active; IC50 [15]: 0.9 µM; Activity [16]: inactive; Activity [17]: 26.44%; Ratio IC50 [18]: 1.1; Activity [19]: Not Active; Activity [20]: Active; Ratio IC50 [21]: 1.1; Activity [22]: 46.78%; Activity [23]: inactive; Activity [24]: Active; Activity [25]: 38.67%; Activity [26]: 54.07%; Activity [27]: inactive; Activity [28]: inactive; Activity [29]: 38.43%; Activity [30]: inactive; Activity [31]: Active; Ratio IC50 [32]: 0.5; Ratio IC50 [33]: 0.1; Activity [34]: inactive; Activity [35]: Active; Activity [36]: inactive; Activity [37]: 14.79%; Ratio IC50 [38]: 0.1; Activity [39]: Active; IC50 [40]: 0.54 µM; Activity [41]: Not Active; Activity [42]: 40.52%
